Screening results from PubChem.
Shown are actives, neighbours in structure and some others; about 4.6% of the full set was active somewhere.
OX1R antag-1 = OX1R (HCRTR1) antagonists, primary screen, fluorescence, CHO/OX1R cells, Fluo-8 calcium, orexin A; inhibition, % at 5 µM; AID 434989, 2010; Orexin/Hypocretin receptor type 1 (Homo sapiens), O43613; actives 0.43% (n = 330,000); Fluo-8 calcium fluorescence;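 active means inhibition above its plate's threshold, mean inhibition of all tested compounds on the plate plus 3 SD, cut at about 37% in these data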;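 further: 0% = orexin A challenge wells and 100% = SB-334867-A antagonist wells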
OX1R antag-2 = antagonists of human orexin 1 receptor (OX1R) | Orexin/Hypocretin receptor type 1 (Homo sapiens), O43613 | OX1R-expressing cells, FRET antagonist read-out | actives 1.8% (n = 330,000) | inhibition, % at 6.6 µM; in the data active means inhibition mostly above about 38%, no sharp cut-off; inactive means mostly below about 40%;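 further: 0% = agonist challenge alone and 100% = reference antagonist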
TAAR1 antagonist = human TAAR1 antagonists, primary screen, Fluo-8 calcium fluorescence, CHO RD-HGA16 cells; Trace amine-associated receptor 1 (Homo sapiens), Q96RJ0; antagonist; inhibition, % at 3 µM; actives 1.5% (n = 360,000);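 active means inhibition above a per-plate cutoff, the mean inhibition of test compounds on that plate plus 3 SD, cut at about 49% in these data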;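 further: 0% = DMSO plus EC80 beta-PEA response and 100% = DMSO alone without agonist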
Target sequence (Q96RJ0 whole entry, looked up): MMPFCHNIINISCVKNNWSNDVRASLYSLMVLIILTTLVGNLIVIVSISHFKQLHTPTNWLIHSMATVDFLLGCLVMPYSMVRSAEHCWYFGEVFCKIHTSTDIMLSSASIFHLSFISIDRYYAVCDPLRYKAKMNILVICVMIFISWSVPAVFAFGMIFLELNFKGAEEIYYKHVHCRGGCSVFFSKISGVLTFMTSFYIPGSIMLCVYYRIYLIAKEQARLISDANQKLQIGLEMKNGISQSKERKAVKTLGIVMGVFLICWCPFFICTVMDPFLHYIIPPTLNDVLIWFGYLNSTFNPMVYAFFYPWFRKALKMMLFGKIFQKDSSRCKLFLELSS
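Test system: RD-HGA16 CHO cells with stable hTAAR1 and Gα16 / Probe or stimulus: EC80 β-phenethylamine stimulus / Times: seeding 17-24 h prior, 75-min 37 °C, 30-min RT dye loading / Detection: Fluo-8 calcium-sensitive fluorescence / Read-out basis: % inhibition scaled between DMSO and EC80 PEA controls / Repeats: singlicate, one well per test compound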
GPR7 antag = GPR7 receptor antagonists, primary screen, cell-based, fluorescence, single concentration; Neuropeptides B/W receptor type 1 (Homo sapiens), P48145; GPR7-expressing cells, fluorescence antagonist assay; inhibition, % at 4.4 µM; actives 1.1% (n = 290,000); in the data active means inhibition above about 16%, passing the limit was not always enough;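 further: cells stimulated with the agonist NPW; 0% = agonist with vehicle and 100% = vehicle without agonist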
Target sequence (P48145 whole entry, looked up): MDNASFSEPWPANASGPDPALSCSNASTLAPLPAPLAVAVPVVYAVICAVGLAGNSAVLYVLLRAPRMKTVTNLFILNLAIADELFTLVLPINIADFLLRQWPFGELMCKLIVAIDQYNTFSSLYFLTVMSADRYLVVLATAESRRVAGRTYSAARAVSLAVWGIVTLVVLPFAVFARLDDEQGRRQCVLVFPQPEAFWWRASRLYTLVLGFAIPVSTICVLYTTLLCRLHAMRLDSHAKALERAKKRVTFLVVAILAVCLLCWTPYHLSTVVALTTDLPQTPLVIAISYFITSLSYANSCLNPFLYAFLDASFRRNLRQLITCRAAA
TAAR1 agonist = human TAAR1 agonists, primary screen, Fluo-8 calcium fluorescence, CHO RD-HGA16 cells; Trace amine-associated receptor 1 (Homo sapiens), Q96RJ0; vehicle wells 0%, saturating PEA agonist 100%; activation, % at 3 µM; actives 0.99% (n = 360,000); AID 624467, 2012;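 active means activation above the mean activation of all test compounds in the run plus 3 SD, cut at about 38% in these data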
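Assay system: CHO-derived RD-HGA16 cells with stable Gα16 and human TAAR1; timing: 17-24 h seeding, 75 min 37 °C dye, 30 min RT; read-out: % activation from peak over basal fluorescence ratio, DMSO-to-PEA scaled; measured by: kinetic Fluo-8 calcium fluorescence; benchmarks: low control DMSO, high control PEA (EC100); doses: 3 µM single concentration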
CHO parental Ca = ATP-evoked calcium signal inhibitors, parental CHO, primary screen, counter-screen for OX1R antagonist project, cell-based, fluorescence, Fluo-8 calcium dye. parental CHO-K1, ATP-induced calcium, Fluo-8 fluorescence. inhibition, % at 5.6 µM. actives 0.63% (n = 330,000). AID 463079, 2010;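 active means inhibition above that plate's mean sample inhibition plus 3 SD, cut at about 26% in these data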;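 further: 0% = ATP-challenged DMSO wells and 100% = DMSO wells without ATP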
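Material – parental CHO cells · Reagent – ATP stimulus · Compound – single nominal dose of 5.6 µM per compound · Detection – Fluo-8 fluorescence · Read-out basis – percent inhibition of calcium signal · Controls – ATP-challenged DMSO wells low, unchallenged DMSO wells high · Repeats – no replicates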
TAAR1 nonsel count = nonselective antagonists in TAAR1 counter-screen cells, counter-screen for hTAAR1 antagonist project, cell-based, fluorescence, calcium | shares compounds with TAAR1 antagonist | counterscreen cell line, antagonist mode | inhibition, % at 3 µM | actives 77% (n = 2,400); in the data active means inhibition above about 22%;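 further: CHO-Ga16 host cells stimulated with ATP at an EC80 level; 0% = agonist EC80 plus vehicle and 100% = vehicle without agonist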
TAAR1 antag conf = human TAAR1 antagonists, retest of hits, confirmation, cell-based, fluorescence; shares compounds with TAAR1 antagonist; actives 40% (n = 2,400); inhibition, % at 3 µM; TAAR1-expressing cells, fluorescence antagonist read-out; in the data active means inhibition above about 49%;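 further: CHO-Ga16 host cells challenged with agonist PEA near its EC80; 0% = agonist at EC80 plus vehicle and 100% = vehicle with no agonist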
Ga16 ag counter = calcium activation in Ga16-expressing cells, counter-screen for TAAR1 antagonist project, cell-based, fluorescence | shares compounds with TAAR1 antagonist | agonist counterscreen | activation, % at 3 µM | actives 18% (n = 2,400) | AID 651953, 2012; in the data active means activation above about 12%;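 further: 0% = vehicle wells and 100% = saturating stimulus response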
TAAR1 ag count = TAAR1 activation by candidate antagonists – cell-based, fluorescence, counter-screen for TAAR1 antagonist project; shares compounds with TAAR1 antagonist; hTAAR1 cell line, agonist mode; activation, % at 3 µM; actives 2% (n = 2,400); AID 651955, 2012; in the data active means activation above about 37%;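 further: CHO cells stably expressing TAAR1 with calcium dye readout; 0% = DMSO vehicle and 100% = full agonist response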
Active calls of the source: *; . = not tested or not shown.

SMILES	OX1R antag-1	OX1R antag-2	TAAR1 antagonist	GPR7 antag	TAAR1 agonist	CHO parental Ca	TAAR1 nonsel count	TAAR1 antag conf	Ga16 ag counter	TAAR1 ag count
COCCNC(=O)C1CCCN(C(=O)C2(c3ccc(Cl)cc3)CCCC2)CC1 (stereo not drawn)	.	.	12	.	-1	.	.	.	.	.
COC(=O)[C@]12C[C@H](CC(=O)NCc3ccc(OC)c(OC)c3)C(=O)N(Cc3ccc4c(c3)OCO4)C1=C[C@H](COCc1ccccc1)O[C@@H]2C	.	.	-9	.	0	.	.	.	.	.
O=C(Nc1nc(-c2cccs2)cs1)c1ccc([N+](=O)[O-])o1	-3	6	-12	.	11	-4	.	.	.	.
CC(=O)Nc1ccc(C(=O)Nc2cccc(S(=O)(=O)N(C)c3ccccc3)c2)cc1	-5	8	52*	.	18	-19	33*	44	9	5
Cc1nc2ccccc2c2oc(C(=O)N3CCc4ccccc4C3)cc12	-12	35*	58*	-3	3	-11	26*	49*	15*	18
O=C1C(NS(=O)(=O)c2cccs2)=C(N2CCN(Cc3ccccc3)CC2)C(=O)c2ccccc21	-20	37	71*	-16	9	-23	30*	49*	6	4
COCCn1c(SCC(=O)Nc2ccccc2OC)nc2c(oc3ccccc32)c1=O	-41	13	52*	1	0	-29	21	33	2	0
O=C(CN1CCOCC1)NN=Cc1ccc([N+](=O)[O-])o1	.	.	3	.	1	.	.	.	.	.
C=CC[C@@H](CC(=O)N(CCO)Cc1ccccc1)C(=O)NCCOC(=O)[C@@H](CC=C)Cc1ccc(F)cc1	-18	12	-9	.	5	-16	.	.	.	.
CC(CCn1cccn1)NC(=O)c1cc(COc2ccc(F)cc2F)on1 (stereo not drawn)	-31	8	-4	6	13	-10	.	.	.	.
COc1ccc(CNC(=O)CN(Cc2ccc(C)cc2)S(=O)(=O)c2ccc(Cl)cc2)cc1	-10	12	59*	-18	13	-4	38*	36	6	6
COc1cccc(-c2cnc3c(NC(C)=O)cc(-c4ccsc4)cn23)c1	.	.	73*	.	6	.	41*	66*	13*	12
Cc1ccc(CNC(=O)c2ccc(COc3ccccc3)cc2)cc1	-10	16	53*	-15	5	-7	14	14	2	2
COc1ccc(CCNC(=O)C(=O)NCC2CCCN2S(=O)(=O)c2ccc(OC)cc2)cc1 (stereo not drawn)	-14	33	74*	.	18	5	29*	57*	14*	19
COc1ccc(C(=O)N/N=C/c2ccc(OC)c(OS(=O)(=O)c3ccccc3)c2)cc1	-33	9	71*	-3	4	-14	19	33	5	0
Nc1nnc2cc(Br)ccc2n1	.	.	-11	.	3	.	.	.	.	.
C=CC[C@@H](CC(=O)OC(C)(C)C)C(=O)OC[C@@H]1CCCN1C(=O)[C@@H](CC=C)CC(=O)N[C@@H](CO)Cc1ccccc1	-15	8	16	.	2	-34	.	.	.	.
Cc1cccc(C(O)c2ncc(-c3ccc4ccccc4c3)[nH]2)c1C (stereo not drawn)	.	.	-9	.	1	.	.	.	.	.
CSCCNC(=O)C1(C)CCN1C(=O)c1cc(C)n(C)n1 (stereo not drawn)	.	.	-4	.	0	.	.	.	.	.
COC(=O)c1ccc2nc(-c3ccc(C)cc3)c(Cc3ccccc3)n2c1	.	.	-8	.	1	.	.	.	.	.
Cc1ccc(S(=O)(=O)N(CC(=O)N2CCc3ccccc3C2)c2ccc(Cl)c(Cl)c2)cc1	3	57	-22	-2	0	-21	.	.	.	.
COc1ccccc1NS(=O)(=O)c1cccc(C(=O)N/N=C/c2ccc3c(c2)OCCO3)c1	-3	25	56*	-5	15	-14	32*	45	10	9
O=C(Nc1ccccc1-c1ccccc1)c1ccc(Cl)c([N+](=O)[O-])c1	-10	37	-19	19	2	-7	.	.	.	.
CC(=O)Oc1ccc(C(=O)Nc2cc(NC(=O)c3ccc(OC(C)=O)cc3)cc(C(=O)NC(C)(C)C)c2)cc1	8	4	67*	-6	5	15	32*	42	5	6
Cn1nc(C(=O)Nc2ccc(-n3cnnn3)cc2)c2ccccc2c1=O	-27	3	18	.	6	-18	.	.	.	.
SMILES	OX1R antag-1	OX1R antag-2	TAAR1 antagonist	GPR7 antag	TAAR1 agonist	CHO parental Ca	TAAR1 nonsel count	TAAR1 antag conf	Ga16 ag counter	TAAR1 ag count
CCOc1ccc(C(=O)Nc2ccccc2N2CCN(C(=O)c3ccccc3)CC2)cc1[N+](=O)[O-]	-9	8	67*	-6	8	-14	25*	45	8	8
O=C(NN=Cc1ccccc1Cl)C(=O)Nc1cccc(C(F)(F)F)c1	.	.	7	.	0	.	.	.	.	.
COc1ccccc1NC(=O)c1ccc(NC(=O)COC(=O)c2ccc(O)cc2)cc1	-13	3	65*	.	18	-5	25*	41	10	10
COc1ccc(CN(C)S(=O)(=O)c2nnc(NC(=O)c3ccccc3)s2)cc1OC	-8	22	-39	-15	3	-9	.	.	.	.
O=C(CN1CCN(c2cccc(Cl)c2)CC1)NCc1ccccc1	-29	5	-14	-3	0	-17	.	.	.	.
Cc1ccc2nc(-c3ccccn3)c(N)n2c1	.	.	-8	.	0	.	.	.	.	.
Cc1csc2nc(CSc3nc4ccccc4o3)c(Br)n12	6	62	61*	5	20	-19	15	19	5	9
